Assay results gathered from unrelated publications.
Target: Receptor tyrosine-protein kinase erbB-4 (ERBB4, Homo sapiens, UniProt Q15303)

Compound | observed | action | method | tested at | quantity | value
CC(C)(C)c1nc2c(s1)c1nc(N)ncc1c1ccc(NS(=O)(=O)c3c(F)cccc3F)c(F)c12 | enzyme activity | inhibitor | radiometric | 1 µM | remaining activity | 80%
Cc1cc(C)c(-n2ccn3nc(-c4cccnc4)cc23)cc1NC(=O)c1cc(C#N)cc(S(F)(F)(F)(F)F)c1 | cell-free assay | – | competition with immobilised ligand | 0.1 µM | remaining binding | 96.3%
COc1cc(Cl)c(C(=O)N[C@@H](CN[C@H]2CC[C@@H](N)CC2)Cc2ccc(C#N)cc2)cc1-c1ccc(CN[C@H](C)c2ccc(C)cc2)o1 | enzyme activity | inhibitor | – | 1 µM | remaining activity | 99%
CCCS(=O)(=O)Nc1ccc(F)c(C(=O)c2c[nH]c3ncc(-c4ccc(Cl)cc4)cc23)c1F | enzyme activity | inhibitor | – | 1 µM | inhibition | < 10%
Cc1ccc(NC(=O)c2ccc(C)c(C(F)(F)F)c2)cc1C#Cc1nn(C2CCC(O)CC2)c2ncnc(N)c12 (stereo not shown) | cell-free assay | – | – | 10 µM | remaining signal | -3%
O=C1NC(=O)c2cc(Nc3ccc(F)cc3)c(Nc3ccc(F)cc3)cc21 | cell-free assay | – | – | 0.5 µM | remaining signal | 99.4%
Cc1nc(N2CC[C@@H](O)C2)ncc1-c1cc(C(F)(F)F)cc2[nH]ncc12 | binding | – | competition with immobilised ligand | 1 µM | remaining binding | 87%
CC/C(=N\NC(=O)NCc1cccc(O)c1)c1ccc(O)c(C)c1O | enzyme activity | inhibitor | – | 0.1 µM | inhibition | 9.9%
CN(C(=O)c1ccccc1)c1cc(N(C)c2ccc3c(c2)CCc2ccc(C(=O)NCCN4CCOCC4)cc2C3=O)ccc1F | cell-free assay | – | competition with immobilised ligand | 1 µM | remaining binding | 90%
O=C1Nc2ccc(Cl)cc2C1=Cc1cc(Cl)c(O)c(Cl)c1 | cell-free assay | – | – | 0.5 µM | remaining signal | 94.2%
COc1cc2ncnc(Nc3ccc(Oc4ccccc4)cc3C)c2cc1OC | enzyme activity | inhibitor | – | 1 µM | inhibition | 98%
N#CCCc1ccc2c(c1)-c1[nH]c3ccc([N+](=O)[O-])cc3c1CC(=O)N2 | cell-free assay | – | – | 0.5 µM | remaining signal | 91.8%
Cc1ccc(Nc2nccc(N(C)c3ccc4c(C)n(C)nc4c3)n2)cc1S(N)(=O)=O | enzyme activity | inhibitor | – | 10 µM | inhibition | 36%
CN(C)C(=O)Cn1cc(-c2nc([C@@](C)(c3ccc(-c4cnc(N)nc4)cc3)C3CC3)no2)cn1 | cell-free assay | – | competition with immobilised ligand | 1 µM | remaining binding | 100%
COc1cc(Nc2cnc(C#N)c(O[C@H](C)CN(C)C)n2)ncc1-c1cnn(C)c1 | enzyme activity | inhibitor | radiometric | 1 µM | remaining activity | 101%
CCCOc1ccc(OC)c(F)c1C(=O)c1ccc(C(=O)N[C@@H]2CNC[C@H]2NC(=O)c2ccc3[nH]ncc3c2)cc1 | enzyme activity | inhibitor | – | 10 µM | remaining activity | 92%
CC(C)(O)[C@H]1CC[C@H](Nc2ccc3ncc(-c4cccc(C(F)(F)F)c4)n3n2)CC1 | enzyme activity | inhibitor | – | 1 µM | remaining activity | 92.6%
FC(F)c1nc2ccccc2n1-c1nc(N2CCOCC2)nc(N2CCOCC2)n1 | enzyme activity | inhibitor | – | 10 µM | remaining activity | 103%
Cc1sc(C(=O)NC2COC2)cc1-n1cc(NC(=O)Nc2c(F)cccc2Cl)cn1 | enzyme activity | inhibitor | – | 10 µM | remaining activity | 95%
CN1CC(Oc2cnc(C#N)cc2-c2ccn3nc(NC(=O)C4CC4)cc3c2)C1 | enzyme activity | inhibitor | – | 1 µM | inhibition | -2%
CNCc1ccccc1-c1csc([C@H](C)Nc2nc(C)nc3cc(OC)c(OC)cc23)c1 | cell-free assay | – | competition with immobilised ligand | 1 µM | remaining binding | 100%
Oc1cccc(-c2nc(N3CCOCC3)c3oc4ncccc4c3n2)c1 | enzyme activity | inhibitor | – | 10 µM | remaining activity | 114%
Cc1cc(-n2nc(Cc3cc(F)cc(C(F)(F)F)c3)nc2C)ccc1C(N)=O | cell-free assay | – | competition with immobilised ligand | 1 µM | remaining binding | 67%
Cc1cnc(NC2CCOCC2)nc1-n1cnc(C(=O)NC(CN)c2cc(F)cc(Cl)c2)c1 (stereo not shown) | enzyme activity | inhibitor | radiometric | 1 µM | remaining activity | 108%
O=C(NC[C@@H]1[C@H]2CN(C(=O)OCc3cc(C(F)(F)F)cc(C(F)(F)F)c3)C[C@@H]12)c1ccc2[nH]nnc2c1 | cell-free assay | – | competition with immobilised ligand | 1 µM | remaining binding | 100%
Cc1ccc(NC(=O)c2ccc(CN3CCN(C)CC3)cc2)cc1Nc1nc(-c2cccnc2)cs1 | cell-free assay | – | – | 0.5 µM | remaining signal | 93.5%
CC(=O)c1c(NS(C)(=O)=O)c2cc(-c3ccc(Cl)cc3)c(-c3ccc(Cl)cc3Cl)nc2n(C)c1=O | cell-free assay | – | competition with immobilised ligand | 1 µM | remaining binding | 100%
Nc1ncnc2occ(-c3ccc(NC(=O)Nc4cc(C(F)(F)F)ccc4F)cc3)c12 | cell-free assay | inhibitor | – | 20 µM | remaining signal | 57%
